Residue numbers refer to the chain shown, from its start. Values joined by “and” are separate entries in the source; they are usually repeats but may differ in a detail not shown here. Identical values can stand only once. Counter-ions that a name gives are not always drawn. Like-named read-outs stand apart in the source and are kept apart here.
Key:
[1] = target: T1, human L-FABP T94A variant (Homo sapiens, UniProt P07148, T94A); assay: ANS displacement assay; type: binding
T1 sequence (P07148 1-127 T94A): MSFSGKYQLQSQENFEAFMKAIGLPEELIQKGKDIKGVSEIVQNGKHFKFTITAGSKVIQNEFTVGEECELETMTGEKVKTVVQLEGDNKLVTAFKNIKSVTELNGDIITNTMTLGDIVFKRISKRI

[2] = target: T2, human wild-type L-FABP T94T (Homo sapiens, UniProt P07148); assay: ANS displacement assay; type: binding
T2 sequence (P07148 1-127): T1 sequence (P07148 1-127 T94A) with A94T

rat L-FABP [3] = target: T3, rat L-FABP (Rattus norvegicus, UniProt P02692); assay: ANS displacement assay; type: binding
T3 sequence (P02692 1-127): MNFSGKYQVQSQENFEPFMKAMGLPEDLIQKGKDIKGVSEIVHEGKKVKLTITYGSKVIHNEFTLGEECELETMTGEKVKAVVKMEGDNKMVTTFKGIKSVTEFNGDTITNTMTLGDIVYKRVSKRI
Method in brief: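 Recombinant rat L-FABP (500nM, quantified by amino acid analysis) incubated 10 min with ANS (35μM) at pH 7.4, then titrated with small ligand aliquots. ANS emission scanned 410–600nm (380nm excitation). % ANS fluorescence remaining plotted vs ligand concentration gives EC50.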

[4] = test system: L-FABP T94A variant human subjects; details: cited from earlier work
human L-FABP = human L-FABP bound one ANS; cited from earlier work
[5] = target: T1, human L-FABP T94A variant; assay: ANS binding to L-FABP
[6] = target: T2, human wild-type L-FABP T94T; assay: ANS binding to L-FABP
rat L-FABP [7] = target: T3, rat L-FABP; assay: ANS binding to L-FABP
rat L-FABP [8] = target: T3, rat L-FABP; assay: Circular dichroism, ligand-induced secondary structure change; details: rat L-FABP 0.5 μM, 5 μM ligand, CD
Method in brief: (§1)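 Recombinant delipidated L-FABP (0.5 μM, by amino acid analysis) in 10 mM potassium phosphate pH 7.4. Ligand added to 5 μM from a 500 μM ethanol stock, giving 1% ethanol final. Stirred 10 min at 25 °C, then scanned 185–250 nm. Ten scans were averaged, buffer/ligand/ethanol background subtracted and smoothed. Secondary structure was analysed by CONTIN against the SDP48 reference set, and % change was taken relative to protein alone.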

[9] = target: T2, human wild-type L-FABP T94T; assay: as above; details: T94T 0.5 μM, 5 μM ligand, CD
Method in brief: as §1

[10] = target: T1, human L-FABP T94A variant; assay: as above; details: T94A 0.5 μM, 5 μM ligand, CD
Method in brief: as §1

T94T and T94A = details: cited from earlier work
[11] = read-out: ANS Displacement – Ki, T94A 500nM, ANS 35μM, ND: no displacement
[12] = read-out: ANS Displacement – Ki, T94T 500nM, ANS 35μM, ND: no displacement
[13] = read-out: ANS Displacement – Ki, rat L-FABP 500nM, ANS 35μM, ND: no displacement

## CCCCCCCC/C=C\CCCCCCCC(=O)OC[C@@H](O)COP(=O)(O)O [LPA, Oleoyl-L-α-lysophosphatidic acid sodium salt]
[1]; [11]
  Ki: 0.036 ± 0.004 µM
[2]; [12]
  Ki: 0.052 ± 0.007 µM

## CCCCCCCCCCCCCCCCCC(=O)O [Stearic acid]
[1]
  Ki: 0.028 ± 0.001 µM
[2]
  Ki: 0.029 ± 0.002 µM
Rat L-FABP [3]
  Ki: 0.037 ± 0.004 µM

## CC(C)OC(=O)C(C)(C)Oc1ccc(C(=O)c2ccc(Cl)cc2)cc1 [fenofibrate]
[4]
  lowering of elevated plasma triglyceride to basal levels: less effective in lowering elevated plasma triglyceride to basal levels

## CC/C=C\C/C=C\C/C=C\C/C=C\C/C=C\C/C=C\CCC(=O)O [Docosahexaenoic acid, cis-4,7,10,13,16,19-docosahexaenoic acid]
[1]
  Ki: 0.065 ± 0.009 µM
[2]
  Ki: 0.072 ± 0.005 µM
Rat L-FABP [3]
  Ki: 0.081 ± 0.015 µM

## O=S(=O)(O)c1cccc2cccc(Nc3ccccc3)c12 [ANS, 1-anilinonaphthalene-8-sulfonic acid]
Human L-FABP
  Kd: 2 µM
[5]
  Kd: 2.4 ± 0.1 µM
[5]; ANS bound to T94A
  Fluorescence emission Maximum: 480 nm
[5]; reverse titration, ANS 100nM, T94A
  A.U./nM when fully bound (ANS fluorescence intensity/nM): 1.0 A.U./nM and 0.98 ± 0.04 A.U./nM
[6]
  Kd: 2.3 ± 0.1 µM
[6]; ANS bound to T94T
  Fluorescence emission Maximum: 480 nm
[6]; reverse titration, ANS 100nM, T94T
  A.U./nM when fully bound (ANS fluorescence intensity/nM): 1.0 A.U./nM and 1.03 ± 0.01 A.U./nM
Rat L-FABP [7]
  Kd: 2.5 ± 0.2 µM
Rat L-FABP [7]; ANS bound to rat L-FABP
  Fluorescence emission Maximum: 477 nm
Rat L-FABP [7]; forward titration, 500nM rat L-FABP
  Bmax: 1.4 and 1.42 ± 0.01
Rat L-FABP [7]; reverse titration, ANS 100nM, rat L-FABP
  A.U./nM when fully bound (ANS fluorescence intensity/nM): 0.8 A.U./nM and 0.78 ± 0.02 A.U./nM

## CCCCCCCC/C=C\CCCCCCCC(=O)SCCNC(=O)CCNC(=O)[C@H](O)C(C)(C)COP(=O)(O)OP(=O)(O)OC[C@H]1O[C@@H](n2cnc3c(N)ncnc32)[C@H](O)[C@@H]1OP(=O)(O)O [Oleoyl CoA, Oleoyl Coenzyme A]
[1]; [11]
  Ki: 1.03 ± 0.02 µM
[2]; [12]
  Ki: 1.11 ± 0.04 µM
Rat L-FABP [3]; [13]
  Ki: 2.41 ± 0.12 µM

## CCCCCCCC/C=C\CCCCCCCC(=O)O[C@H](COC(=O)CCCCCCCCCCCCCCC)COP(=O)(O)O [POPA, 1-palmitoyl-2-Oleoyl-sn-Glycero-3-Phosphate monosodium salt]
[1]; [11]
  Ki: 2.8 ± 0.2 µM
[2]; [12]
  Ki: 2.8 ± 0.3 µM
Rat L-FABP [3]; [13]
  Ki: 9.1 ± 0.8 µM

## CCC=CCC=CCC=CCC=CC/C=C\CCCC(=O)O [Eicosapentaenoic acid, cis-5,8,11,14,17-eicosapentaenoic acid]
[1]
  Ki: 0.19 ± 0.01 µM
[2]
  Ki: 0.2 ± 0.03 µM
Rat L-FABP [3]
  Ki: 0.24 ± 0.03 µM

## CCCCCCCC/C=C\CCCCCCCC(=O)O [Oleic acid, oleic acid]
Rat L-FABP [3]
  Ki: 0.043 ± 0.002 µM

## CCCCC/C=C\C/C=C\CCCCCCCC(=O)O [Linoleic acid, linoleic acid]
[1]
  Ki: 0.132 ± 0.003 µM
[2]
  Ki: 0.113 ± 0.005 µM
Rat L-FABP [3]
  Ki: 0.081 ± 0.005 µM

## CCCCCCCC/C=C\CCCCCCCC(=O)OC(CO)CO [2-OMG, 2-oleoyl glycerol]
Rat L-FABP [8]
  change in secondary structure (L-FABP/ligand – L-FABP only): no or only small changes
[9]
  change in secondary structure (L-FABP/ligand – L-FABP only): no or only small changes
[10]
  change in secondary structure (L-FABP/ligand – L-FABP only): no or only small changes

## CCCCC/C=C\C/C=C\C/C=C\C/C=C\CCCC(=O)O [Arachidonic acid, arachidonic acid]
[1]
  Ki: 0.108 ± 0.006 µM
[2]
  Ki: 0.113 ± 0.006 µM
[10]
  change in secondary structure (L-FABP/ligand – L-FABP only): < 8%
Rat L-FABP [3]
  Ki: 0.11 ± 0.006 µM

## CCCCCCCCCCCCCCCC(=O)O [Palmitic acid, palmitic acid]
[1]
  Ki: 0.043 ± 0.001 µM
[2]
  Ki: 0.038 ± 0.001 µM
Rat L-FABP [3]
  Ki: 0.048 ± 0.001 µM

## CCCCCCCC/C=C\CCCCCCCC(=O)O[C@@H](CO)COC(=O)CCCCCCCCCCCCCCC [PODG, 1-palmitoyl-2-oleoyl-sn-glycerol]
Rat L-FABP [8]
  change in secondary structure (L-FABP/ligand – L-FABP only): no or only small changes
[9]
  change in secondary structure (L-FABP/ligand – L-FABP only): no or only small changes
[10]
  change in secondary structure (L-FABP/ligand – L-FABP only): no or only small changes

## CC(C)(Oc1ccc(C(=O)c2ccc(Cl)cc2)cc1)C(=O)O [fenofibric acid]
T94T and T94A
  Ki, T94T compared with T94A: same (or similar) Ki

## CC(C)CCC[C@@H](C)CCC[C@@H](C)CCCC(C)CC(=O)O (stereo partly drawn) [phytanic acid]
T94T and T94A
  Ki, T94T compared with T94A: same (or similar) Ki

Source: article PMC4014002 (The FEBS journal, 2014)
